Reference: ChEMBL document CHEMBL1129573, “Structure-activity relationships in a series of substituted indolocarbazoles: topoisomerase I and protein kinase C inhibition and antitumoral and antimicrobial properties” (J Med Chem, 1996)
In brackets after ≈: the same amount, converted by molar mass. Several values for one entry are separate records, joined by “and”; a condition that tells them apart may be missing. Equal values may be shown once.

What was measured:
B16 = test: Antiproliferative activity against B16 mouse melanoma cells; assay type: functional, cell-based
Outline: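 B16 mouse melanoma cells (EMEM, 10% FCS, 37 °C, 5% CO2) plated at 200 cells/dish, adhered 20 h, then exposed 24 h to increasing drug concentrations. Drug medium removed, PBS wash, 12 days regrowth in fresh medium.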

Bacillus cereus = test: Antimicrobial activity on Bacillus cereus; assay type: functional
[1] = Inhibition of Protein Kinase A (PKA).
Outline: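 PKA (1 μg/mL) phosphorylating histone IIa (1 mg/mL) with 10 μM ATP plus [γ32P]ATP, 5 mM MgCl2, 50 mM Tris pH 7.0, at 30 °C for 12 min. Stopped with 12% TCA with BSA carrier, reprecipitated. 32P incorporated into histone counted by scintillation; triplicate.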

[2] = target: Protein kinase C alpha type (Homo sapiens, UniProt P17252); test: Inhibition of Protein Kinase C(PKC)
Outline: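 Procedure a: PKC (0.5 μg/mL) with histone IIIs (2.4 mg/mL), 10 μM ATP plus [γ32P]ATP, 10 mM MgCl2, 0.1 mM CaCl2, phosphatidylserine and diacylglycerol (10 mg/mL each), 50 mM Tris pH 7.5, at 30 °C for 12 min. TCA precipitation, histone-bound 32P counted by scintillation; triplicate.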

P388 = test: Antiproliferative activity against P388 Murine Leukemia cells; assay type: functional, cell-based; conditions: Mus musculus
[3] = system: DNA topoisomerase II (Bos taurus); test: Inhibitory activity towards Topoisomerase 2 from calf thymus
[4] = system: DNA topoisomerase I (Bos taurus); test: Inhibitory activity towards Topoisomerase 1 from calf thymus.
Mus musculus [5] = test: Antitumor activity against mice with B16 melanoma was assessed from the ratio of median survival time of treated animals (T) to controls animals, at 16 mg/Kg; assay type: functional
Outline: (§1)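 Male B6D2F1 mice given 0.5 × 10⁶ B16 melanoma cells subcutaneously on the dorsum on day 0 (cells maintained in MEM culture). Drug given intraperitoneally on days 1, 5 and 9. Controls received DMSO–olive oil solvent. Six mice per treated group, 12 controls. Median survival time compared with controls, reported as oncostatic index T/C × 100.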

Mus musculus [6] = test: Antitumor activity against mice with B16 melanoma was assessed from the ratio of median survival time of treated animals (T) to controls animals, at 2 mg/Kg; assay type: functional; outline: as §1
Mus musculus [7] = test: Antitumor activity against mice with B16 melanoma was assessed from the ratio of median survival time of treated animals (T) to controls animals, at 64 mg/Kg; assay type: functional; outline: as §1
Mus musculus [8] = test: Antitumor activity against mice with P388 leukemia cell was assessed from the ratio of median survival time of treated animals (T) to controls animals, at 16 mg/Kg; assay type: functional
Outline: (§2)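 Male B6D2F1 mice injected intraperitoneally with 1×10^6 P388 leukemia cells on day 0 (line kept by weekly intraperitoneal passage in male DBA/2 mice). Drug given intraperitoneally on days 1, 5 and 9. Controls received DMSO–olive oil solvent. Six mice per treated group, 12 controls. Median survival time compared with controls, reported as oncostatic index T/C × 100.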

Mus musculus [9] = test: Antitumor activity against mice with P388 leukemia cell was assessed from the ratio of median survival time of treated animals (T) to controls animals, at 2 mg/Kg; assay type: functional; outline: as §2
Mus musculus [10] = test: Antitumor activity against mice with P388 leukemia cell was assessed from the ratio of median survival time of treated animals (T) to controls animals, at 64 mg/Kg; assay type: functional; outline: as §2
Mus musculus [11] = test: In vivo efficacy study on mice with P388 Leukemia Cells determined after administration of 16 mg/kg/day dosage; assay type: functional; outline: as §2
Mus musculus [12] = test: In vivo efficacy study on mice with P388 Leukemia Cells determined after administration of 2 mg/kg/day dosage; assay type: functional; outline: as §2
Mus musculus [13] = test: In vivo efficacy study on mice with P388 Leukemia Cells determined after administration of 64 mg/kg/day dosage; assay type: functional; outline: as §2
Mus musculus [14] = test: In vivo efficacy study on mice with B16 Melanoma cells determined after administration of 2 mg/kg/day dosage; assay type: functional, Melanoma cell; outline: as §1
Mus musculus [15] = test: In vivo efficacy study on mice with B16 Melanoma cells determined after administration of 64 mg/kg/day dosage; assay type: functional, Melanoma cell; outline: as §1
Mus musculus [16] = test: In vivo efficacy study on mice with B16 Melanoma cells determined after administration of 16 mg/kg/day dosage; assay type: functional, Melanoma cell; outline: as §1
Mus musculus [17] = test: In vivo efficacy study on mice with B16 Melanoma Cells determined after administration of 64 mg/kg/day dosage; assay type: functional; outline: as §1

## CO[C@H]1[C@H](O)[C@@H](O)[C@H](n2c3ccccc3c3c4c(c5c6ccccc6[nH]c5c32)C(=O)NC4=O)O[C@@H]1CO
B16
  IC50: 17.5 µM
Bacillus cereus
  MIC: > 50 µg/mL
[1]
  IC50: > 100 µM
[2]
  IC50: > 100 µM
P388
  IC50: 3.5 µM
[3]
  MIC: > 10 µg/mL
[4]
  MIC: 1 µg/mL (≈ 1.99 µM)

## O=C1NC(=O)c2c1c1c3cccc(Cl)c3[nH]c1c1[nH]c3c(Cl)cccc3c21
B16
  IC50: 24 µM
Bacillus cereus
  MIC: > 50 µg/mL
[1]
  IC50: > 100 µM
[2]
  IC50: > 100 µM
P388
  IC50: > 10 µM

## O=C1NCc2c1c1c3ccccc3[nH]c1c1[nH]c3ccccc3c21 [STAUROSPORINONE]
B16
  IC50: 4.8 µM
Bacillus cereus
  MIC: > 50 µg/mL
Mus musculus [5]
  T/C x100: 122
Mus musculus [6]
  T/C x100: 94
Mus musculus [7]
  T/C x100: 106
Mus musculus [8]
  T/C x100: 100
Mus musculus [9]
  T/C x100: 100
Mus musculus [10]
  T/C x100: 104
Mus musculus [11]
  Mean survival in days: 11
Mus musculus [12]
  Mean survival in days: 11
Mus musculus [13]
  Mean survival in days: 11.5
Mus musculus [14]
  Mean survival in days: 23
Mus musculus [15]
  Mean survival in days: 26
Mus musculus [16]
  Mean survival in days: 30
[1]
  IC50: 25.7 µM
P388
  IC50: 4 µM

## COC1C(CO)OC(n2c3c(Cl)cccc3c3c4c(c5c6cccc(Cl)c6[nH]c5c32)C(=O)N(NC=O)C4=O)C(O)C1O (configuration not stated)
Bacillus cereus
  MIC: 3.1 µg/mL (≈ 5.05 µM)
[2]
  IC50: > 100 µM
P388
  IC50: 0.3 µM
[3]
  MIC: > 10 µg/mL
[4]
  MIC: 1 µg/mL (≈ 1.63 µM)

## O=C1c2c(c3c4ccccc4[nH]c3c3[nH]c4ccccc4c23)C(=O)N1O
B16
  IC50: 4.6 µM
Bacillus cereus
  MIC: > 50 µg/mL
Mus musculus [5]
  T/C x100: 128
Mus musculus [6]
  T/C x100: 112
Mus musculus [7]
  T/C x100: 112
Mus musculus [8]
  T/C x100: 100
Mus musculus [9]
  T/C x100: 104
Mus musculus [10]
  T/C x100: 100
Mus musculus [11]
  Mean survival in days: 11
Mus musculus [12]
  Mean survival in days: 11.5
Mus musculus [13]
  Mean survival in days: 11
Mus musculus [14]
  Mean survival in days: 27.5
Mus musculus [17]
  Mean survival in days: 27.5
Mus musculus [16]
  Mean survival in days: 31.5
[1]
  IC50: 41.5 µM
[2]
  IC50: 79.2 µM
P388
  IC50: > 10 µM
[3]
  MIC: > 10 µg/mL
[4]
  MIC: > 10 µg/mL

## COC1C(CO)OC(n2c3ccccc3c3c4c(c5c6ccccc6[nH]c5c32)C(=O)N(N)C4=O)C(O)C1O (configuration not stated)
B16
  IC50: 4.1 µM
Bacillus cereus
  MIC: 50 µg/mL (≈ 96.8 µM)
[2]
  IC50: > 100 µM
P388
  IC50: 0.3 µM
[3]
  MIC: > 10 µg/mL
[4]
  MIC: 0.1 µg/mL (≈ 0.194 µM)

## COC1C(CO)OC(n2c3c(Cl)cccc3c3c4c(c5c6cccc(Cl)c6[nH]c5c32)CNC4=O)C(O)C1O (configuration not stated)
B16
  IC50: > 125 µM
Bacillus cereus
  MIC: 3.1 µg/mL (≈ 5.57 µM)
[1]
  IC50: > 100 µM
[2]
  IC50: 28.8 µM
P388
  IC50: 3 µM
[3]
  MIC: > 10 µg/mL
[4]
  MIC: 1 µg/mL (≈ 1.8 µM)

## O=C1NC(O)c2c1c1c3cccc(Cl)c3[nH]c1c1[nH]c3c(Cl)cccc3c21 (configuration not stated)
B16
  IC50: 8.4 µM
Bacillus cereus
  MIC: > 50 µg/mL
[1]
  IC50: > 100 µM
[2]
  IC50: > 100 µM
P388
  IC50: 9 µM
[3]
  MIC: > 10 µg/mL
[4]
  MIC: > 10 µg/mL

## COC1C(CO)OC(n2c3ccccc3c3c4c(c5c6ccccc6[nH]c5c32)C(=O)N(NC=O)C4=O)C(O)C1O (configuration not stated)
Bacillus cereus
  MIC: 25 µg/mL (≈ 45.9 µM)
[2]
  IC50: > 100 µM
P388
  IC50: 0.3 µM
[3]
  MIC: > 10 µg/mL
[4]
  MIC: 0.1 µg/mL (≈ 0.184 µM)

## NN1C(=O)c2c(c3c4ccccc4[nH]c3c3[nH]c4ccccc4c23)C1=O
B16
  IC50: > 250 µM
Bacillus cereus
  MIC: > 50 µg/mL
[1]
  IC50: 44.6 µM
[2]
  IC50: 43.5 µM
P388
  IC50: > 10 µM

## CO[C@H]1[C@H](O)[C@@H](O)[C@H](n2c3c(Cl)cccc3c3c4c(c5c6cccc(Cl)c6[nH]c5c32)C(=O)NC4=O)O[C@@H]1CO [REBECCAMYCIN]
B16
  IC50: 0.48 µM
Bacillus cereus
  MIC: 6.25 µg/mL (≈ 11 µM)
Mus musculus [5]
  T/C x100: 112
Mus musculus [6]
  T/C x100: 124
Mus musculus [7]
  T/C x100: 106
Mus musculus [8]
  T/C x100: 150
Mus musculus [9]
  T/C x100: 136
Mus musculus [10]
  T/C x100: 164
Mus musculus [11]
  Mean survival in days: 16.5
Mus musculus [12]
  Mean survival in days: 15
Mus musculus [13]
  Mean survival in days: 18
Mus musculus [14]
  Mean survival in days: 30.5
Mus musculus [16]
  Mean survival in days: 27.5 and 26
[1]
  IC50: > 100 µM
P388
  IC50: 0.3 µM

## NN1C(=O)c2c(c3c4cccc(Cl)c4[nH]c3c3[nH]c4c(Cl)cccc4c23)C1=O
B16
  IC50: 17 µM
[2]
  IC50: > 100 µM
P388
  IC50: > 10 µM
[3]
  MIC: > 10 µg/mL
[4]
  MIC: > 10 µg/mL
